In the RNAGym collection of RNA variant scans (doi:10.1126/science.aae0568):
Fewer inactive variants are shown than the library holds.

B1: tRNA (parent)
chain: GUUCCGUUGGCGUAAUGGUAACGCGUCUCCCUCCUAAGGAGAAGACUGCGGGUUCGAGUCCCGUACGGAACG

Variants of: B1
Test: yeast fitness relative to wild type (ratio to wild type); higher = fitter; tRNA-Arg(CCU), competitive growth, 37 C, YPD
Procedure, shortened: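 Start and end populations of a pooled competition were compared by 100-nucleotide paired-end sequencing of gene amplicons. The Saccharomyces cerevisiae strains carried tRNA-Arg(CCU) gene variants at the native genomic locus, synthesised with a 3% per-site mutation rate at 69 sites, and competed in YPD at 37°C for 24 hours in six parallel replicates. Darwinian fitness relative to wild type was based on the change in genotype frequencies. Genotypes required ≥ 100 starting reads, and estimates < 0.5 were set to 0.5.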

Variant	yeast fitness
GUUCCGUUGGCGUAAUGGUAACGCGUCUCCCUCUUAAGGAGAAGACUGCGGGUUCGAGUCCCGUAAGGAACG [C34U C66A]	≤ 0.5
GUUCCGUUGGCAUAAUGGUAACGCGUCUCCCUCCUAAGGUGAAGGCUGCGGGUUCGAGUACCGUACGGAACG [G12A A40U A45G C60A]	≤ 0.5
GUUUCGUUGGCGUAAUGGUAACGCGUCUCCCUGCUAAGGAGAAGACUGCGGGUUCGAGUCCCGUACGGAACG [C4U C33G]	0.722
GUUCCGUUGGCGUAAUGGUAACGCGUCGCCGUCCUAAGGAGAAGUGUGCGGGUUCGAAUCCCGUACGGAACG [U28G C31G A45U C46G G58A]	0.529
GUUCCGUUGGCGUAAUGGUAACGCGUCUCCCUCCGAAGGAGAAGACUGCGAGUUCGAGUCCCGUCCGGAACG [U35G G51A A65C]	0.622
GUUCCGUUGGCGUAAUGGUAACGCGUCCCCCUCCUAAGGAGCAGACUGCGGGUUCGAGUCCCGUACGGAACG [U28C A42C]	0.858
GUUCCGUUGGCGUAAUGGUAAAGCGUCGCCGUCCUAAGGAGUAGACUGCGGGUUCGAGUCUCGUACGGAACG [C22A U28G C31G A42U C61U]	≤ 0.5
GUUCCGUUGACGUAAUGGUAACGCGUCUCCCUCCUAAGGAGAAGUCUGCGGGGUCGAGUCCCGUACGGAACG [G10A A45U U53G]	≤ 0.5
GUCCCGUUAGCGUAAUGGUAACGCGUCUCCCUCGUAAGGAGGAGACUGGGGGUUCGAGUCCUGUACGGCACG [U3C G9A C34G A42G C49G C62U A69C]	≤ 0.5
GUUUCGUUGGCGUAAUGGUAACGCGUCUCCCUCCUAAGGAGAACACUGCGGGUUCGUGUCCCGUACGGAACG [C4U G44C A57U]	0.595
GUUCCGUUGGCGUAAUGGUAACCCGUCUCCCUGCUAAGGAGAAGAAUGCGGGUUCGAGUCCCGUAAGGAACG [G23C C33G C46A C66A]	0.596
GUUUCGUUGGCGUAAUGGUAACGCAUCUCCCUCCUAAGGAGAAGACUGCGGGUUCGAGUCCCGUAUGGAACG [C4U G25A C66U]	0.75
GUUCCGUUGGCGUAAUGGUAACGCGUCUCCCUCCUAAGGCGAAGACUGCGGGUUCGAGUCCAGUACGGAACG [A40C C62A]	0.651
GGUCCGUCGGCGUAAUGGUAAUGGGUCUCCCCCCUAGGGAGAAGACUGCGGGUUCGAGUCCCGUACGGGGCG [U2G U8C C22U C24G U32C A37G A69G A70G]	≤ 0.5
GUUCCGUUGGCGUAAUGGUAACGCGUCUCCCUCCAAAGGAGAAGACUGCGGGUUCGUGUCUCGUACGGAACG [U35A A57U C61U]	≤ 0.5
GUUCCGUUGGUGUAAUGGUAACGCGUCUCCCUCCUAAGGAGAAGAGUGCGGGUUCGAGUCCCGUACGGAACG [C11U C46G]	0.986
GUUCCGUUGGCGUAAUGGUAACGCGUCUUCCUCCUAAAGAGAAGACUGCGGGUUCGAGUCCCGUACGGAACG [C29U G38A]	0.733
GUUCCGUUGGCGUAAUGGUAACGCGUCUUCCUCCUAAGGAGAAGACUGCGGGUUCGACUCCCGUGCGGAACG [C29U G58C A65G]	0.61
GUUCCGUUGGCGUAAUGGCGACGCGUCUCCCUCCUAGGGAGAAGACUGCGGGUUCGAGUCCCGUACGGAACG [U19C A20G A37G]	≤ 0.5

Variant	yeast fitness
GUUCCGUUGACGUAAUGGUAACGCGUCUCCCUCCUAAGGAGAAGACUGCGGGUUCGAGUCCUGUAUGGAACG [G10A C62U C66U]	0.617
GUUCCGUUGGCGCAAUGGUAACGCGUCUCCCUCCUAAGGUGAAGACUGCGGGUUCGAGUCCAGUACGGAACG [U13C A40U C62A]	0.557
GCUCUGUUGGCGUAAUGGUAACGCGUCUCCCUCCUAAGGUGAAGACUGCAGGUUCGAGUCCCGUACGGAACG [U2C C5U A40U G50A]	≤ 0.5
GUUCCGUUGGCGUAAUGGAAACGCGUCUCCCUCCUGAGGAGAAGACUGCGGGUUCGAGACCCGUACGGAACG [U19A A36G U59A]	≤ 0.5
GUUCCGUUGGCGUAACGGUAACGCGUGUUCCUCCUAAGGAGAAGACUGCGGGUCCGAGUCCCGUACGGAACG [U16C C27G C29U U54C]	0.568
GUUCCGUUGGCGUAAUGGUAACGCGUCUCCGUCCUAAGGAGAAAACUGCGCGUUCGAGUCCCGUGCGGAACG [C31G G44A G51C A65G]	0.537
GUUCCGUUGGCGUAAUGGUAACGGGUCUUCCUCCUAAGGAGAAGACUGCGCGUUCGAGUCCCGUACGGAUCG [C24G C29U G51C A70U]	≤ 0.5
GUUCCGUUAGCGUAAUGGUAACGCGUCUCCCUCCUAAGGAGAAGACGGCGGGUUCGAGUCCCGUACGGAACG [G9A U47G]	0.626
GUUCCGUUGACGUCAUGGUAACGCGUCUACCUCCUAAGGAGAAGACUGCGGGUUCGAGUCCCGUACGGAACG [G10A A14C C29A]	≤ 0.5
GUUCCGUUGGCGUAAUGGUAUCGCGUCUCCCUCCUAAGGAGAAGACUGCGGGUUAGAGUCCCGUCCGGAACG [A21U C55A A65C]	≤ 0.5
GUUACGUUGGCGUAAUGGUAACGCGUCUCCCUACUAAGGAGAAGACUGCGGGUUCGAGUACCGCACGGAACG [C4A C33A C60A U64C]	≤ 0.5
GUUCGGUUGGCGUAAUGGUAACGCGUCUCUCACCUAAGGAGAAGACUGGGGGUUCGAGUCCCGUACGGAACG [C5G C30U U32A C49G]	≤ 0.5
GUUCCGUUGGCGUAAUGGUAAUGCGUCUCCCUCCUAAGGAGAAGACUGCGGGUUCGAGUCCCGAACGGAACG [C22U U64A]	0.837
GUUCCGUAGGCGUAAUGGUAACGCGUCUCCCUCCUAAGCAGAAGACUGCGGGUUCGAGUCCCGUACGGACCG [U8A G39C A70C]	0.751
GUUCCGUUGGCGUAAUGGUAACGCGUCUCCCUCCUAAGGAGAAGACUGCGGGUUCGCGUCCCGUGCGGAACG [A57C A65G]	0.573
GUUCCGUUGGGGUAAUGGUAACGCGUCUGCCUCCCAAGGAGAAGUCUGCGGGUUCGAGUCCCGUACGGAACG [C11G C29G U35C A45U]	≤ 0.5
GUUCCGAUGGCGUAAUGGUAACGCGUCUGCCUCCUAAGGAGAAGACUGCGGGUUCGAGUCCCGUACGGAACG [U7A C29G]	≤ 0.5
GUUGCGUUGGCGUAAUGGUAACGCGUCUCCCUCCUAAGGAGAACACUGGGGGUUCAAGUCGCGUUCGGGACG [C4G G44C C49G G56A C61G A65U A69G]	0.641
